Assay: Toxicity liver stage against HepG2, at 10uM
Format: cell-based
Parameters: test concentration 10 uM, cell line HepG2-A16-CD81EGFP
Conditions: human, HepG2-A16-CD81EGFP cells; read-out: INHIBITION
In short: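 Uninfected HepG2-A16-CD81EGFP cells, 3 × 10^3 per well, 1536-well, plated on prespotted compound at 10 μM final, parasite-free screening media added to match infected plates; puromycin 10 μM positive, DMSO 0.5% negative; run in parallel with 48 h PbLuc assay at 37 °C, 5% CO2; viability by CellTiter-Glo luminescence, normalized to controls.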

Compound | cytotoxicity at 10 µM
COCc1cc(CC2(NC3CCN(C)CC3)COC2)no1 | -4.12%
O=C1N(Cc2ccccn2)C[C@H]2CN(C3CCC3)CCN12 | -4.81%
CC(C)Cc1cc(CC2(NCc3ccco3)COC2)no1 | 6.25%
CN(C)C(=O)c1cc(-c2ccncc2)[nH]n1 | 0.676%
CCOC(=O)N1[C@@H](c2ccco2)[C@@H](C(=O)O)C[C@]12CCCCNC2=O | -2.98%
O=C1CN(C(=O)c2ccc(Cl)cc2)CC(O)CN1Cc1cccs1 (configuration not stated) | 0.331%
COCCNC(=O)Cn1cc(OCc2ccccc2)c(=O)cc1CO | -7.44%
O=C(NC1CCCc2c1[nH]c1ccc(F)cc21)c1n[nH]c2c1CCCC2 (configuration not stated) | 46.4%
Cn1cccc1C(O)CNC(=O)COc1ccc(Cl)cc1Cl (configuration not stated) | -1.23%
COc1ccccc1C(O)Cn1cc(C(=O)NCC2CC2)nn1 (configuration not stated) | -2.62%
CC(C)NC(=O)N1CCC2(CC1)NC(=O)[C@H]1CN(C(=O)N(C)C)C[C@H]12 | -1.66%
Cc1nc(CN2C(=O)C[C@@H]3[C@@H]2CCN3Cc2cnn(C)c2)cs1 | 2.44%
Cc1ccc(N2CC[C@@H]3CN(Cc4c[nH]cn4)C[C@@H]3C2)nn1 | 7.43%
Cc1noc(C2CCC3(CCN(C(=O)c4ccnnc4)CC3)O2)n1 (configuration not stated) | 6.69%
COCc1ncn2c1CN(C(=O)Nc1cccc(OC)c1)CC2 | 12.7%
O=C(c1ccco1)N1CCOCC2(C1)CN(c1ccoc1)C(=O)CO2 (configuration not stated) | -6.04%
COCCN1CCO[C@H]2[C@H](OCc3cccc(C)n3)CC[C@@H]21 | -1.01%
CC(C)c1noc(-c2ccnc(-n3cnc(C(=O)O)c3)c2)n1 | 0.715%
Cc1ccc(-n2c(O)cc(C)c(C#N)c2=O)c(C)c1 | 7.75%
COCCNC(=O)CCc1c(C)nn(-c2nc(C)c(C)c(=O)[nH]2)c1C | 11.1%
CN(C)S(=O)(=O)N1CCC(Oc2ccccn2)CC1 | 13.6%
O=C(c1ccccn1)N1Cc2nccn2CC(COc2cccnc2)C1 (configuration not stated) | -9.52%
Cn1cccc1C(=O)N1CCN(CC2CC2)c2ncccc2C1 | -21.9%

Compound | cytotoxicity at 10 µM
CN(C)C(=O)COCc1cncc2c1CCN(Cc1nccn1C)C2 | -7.61%
CCOCC1CN(C(=O)N(C)C)Cc2nn(C)cc21 (configuration not stated) | -11.9%
CC1CCCN(C(=O)c2cc(-c3ccco3)cs2)C1 (configuration not stated) | 7%
NCc1n[nH]c(-c2cccc(F)c2)n1 | -167%
Cc1ccc2cnn(CCC(=O)Nc3c(C)nn(C)c3C)c2c1 | -13.4%
O=C(c1cc2cccc(F)c2[nH]1)N1C[C@@H](O)[C@H](N2CCOCC2)C1 | 0.0453%
CNc1cc(CCNS(=O)(=O)c2ccccc2)nc(-c2ccccn2)n1 | 5.13%
Cc1c[nH]c(C2COCCN2S(=O)(=O)c2cn[nH]c2)n1 (configuration not stated) | -22.8%
CS(=O)(=O)NC[C@]1(O)CCN(C(=O)Cc2cccs2)C[C@H]1O | -17.9%
Cc1cc(C)nc(C2CCN(C(=O)c3c(C)noc3C)C2)n1 (configuration not stated) | -4.34%
Cc1cc(N(C)C)nc(C2(C)CCCN2C(=O)c2cncnc2C)n1 (configuration not stated) | -11.3%
CN(C)c1nc2ncc(Cl)cc2cc1C#N | 9.54%
CC(Cc1ccccc1F)C(=O)Nc1ccc(OCCC(N)=O)cc1 (configuration not stated) | -5.56%
CC(CNC(=O)c1cc(-n2cccn2)ccn1)Cn1ccnc1 (configuration not stated) | -3.43%
CC(C)(C)c1ccc2c(c1)CCN2C(=O)c1nc(=O)[nH][nH]1 | -3.74%
CS(=O)(=O)CCN1CCN(c2ccc(Cl)cn2)CC1 | 4.13%
Cc1ccc(CN(C)C(=O)C(C)n2cncn2)o1 (configuration not stated) | -3.33%
COCCN1CCN(CC(=O)NC2(C#N)CCCC2)CC1 | 3.5%
Cc1cccc2nc(CN3CCCC(Cn4ccnn4)C3)cc(=O)n12 (configuration not stated) | 3.23%
Cc1nn(C)c2ncc(NC(=O)N3CCCCCC3)cc12 | 4.87%
O=C(c1cc2c(s1)CCC2)N1CCN(c2cnccn2)CC1 | 1.5%
O=C(C1COCCO1)N1CCN(CC(F)(F)F)c2ccccc21 (configuration not stated) | 7.36%
CCC(C)(C)NC(=O)c1ccc(NC(=O)NCc2cc(C)on2)cc1 | -1.84%

Compound | cytotoxicity at 10 µM
CCS(=O)(=O)NCC(=O)NC(c1cc(C)sc1C)C(C)C (configuration not stated) | 3.77%
O=C(CN1CCS(=O)(=O)CC1)NC1CCCCc2ccccc21 (configuration not stated) | 7.28%
Cc1ccc(C)c(S(=O)(=O)NC(=O)COc2cccc(C#N)c2)c1 | 9.7%
CC(=O)NCCNC(=O)c1cc(Br)c2c(c1)OCCO2 | -1.54%
NC(=O)C1CCCN1Cc1cccc(NC(=O)c2cccs2)c1 (configuration not stated) | -12.7%
CS(=O)(=O)CCCSc1cccc(C#N)c1 | -1.38%
CN(Cc1ccc(N2CCOCC2)cc1)Cc1noc(C(C)(C)C)n1 | 14%
Cc1cnn(CCNCC(O)c2ccc3c(c2)OCCO3)c1 (configuration not stated) | 3.31%
Cc1c(C(C)NC(=O)C2CCCC2)cnn1C (configuration not stated) | -10.9%
COc1ccc(CC(=O)NC2(C#N)CCOCC2)c(Cl)c1 | -6.48%
COc1ccc(CNC(=O)c2ccc(Cl)cc2F)cc1C(=O)O | -1.62%
O=C(CN1CCCC1Cn1cncn1)Nc1nncs1 (configuration not stated) | 5.05%
CCc1nnc2n1CC(CNCc1nc(C)c(C)o1)CC2 (configuration not stated) | -16%
CCN(C)C(=O)C1(c2ccc(F)cc2F)CCC1 | -7.74%
CCOc1ncccc1CNS(=O)(=O)N1CCOCC1 | -10.2%
Cc1cc(CNC(=O)N2CCN(Cc3ccccc3)C[C@H]2C)on1 | -131%
Cc1ccc(C(=O)NCC2COCCO2)c(=O)[nH]1 (configuration not stated) | 10.9%
CCC1CN(CC(=O)NC(C)C)CCO1 (configuration not stated) | 2.16%
CNC(=O)c1ccc(NC(=O)NC(C)c2cc(C)oc2C)c(C)c1 (configuration not stated) | -10.6%
CS(=O)(=O)N1CCOC2(CCCC2)C1 | -4.7%
Cc1nc(-c2ccccc2C)n(CC(=O)NC(C)C)n1 | 7.47%
Cc1cc(C#N)ccc1S(=O)(=O)NCc1cnc(N(C)C)n1C | -2.64%
Cc1nc(CNC(=O)CCN2CCN(c3ccccn3)CC2)oc1C | -4.97%

Compound | cytotoxicity at 10 µM
COCC(O)CN(C)c1ccnc2cc(F)ccc12 (configuration not stated) | -2.63%
CC(O)CN1CCC(CN(C)CC(=O)NC2CCOCC2)CC1 (configuration not stated) | -3.33%
CC(=O)NCCCNCc1cc(F)ccc1Br | -0.595%
O=C(NCc1cc[nH]n1)NCC(c1ccccc1Cl)N1CCCC1 (configuration not stated) | 14.7%
Cc1cc(C)n(-c2cncc(NCCNC(=O)CC3CCCC3)n2)n1 | -5.71%
O=C(NCc1ccccc1CN1CCC(O)CC1)Nc1cccnc1 | -8.8%
CC(C)COC(C)C(=O)N1CCN(S(C)(=O)=O)CC1 (configuration not stated) | -5.38%
CCc1noc(C(C)N(C)CC(=O)Nc2c(C)cccc2C)n1 (configuration not stated) | 2.14%
CCc1nc(CN2CCCN(c3nc4ccccc4o3)CC2)no1 | -22.5%
Cc1nc(NC(=O)CNC(=O)c2c(F)cccc2Cl)n[nH]1 | -10.2%
CCOc1ncccc1NC(=O)c1sccc1C | -16.1%
CCS(=O)(=O)N1CC[C@H]2O[C@H](c3nnc(C)o3)CC[C@H]21 | -75.6%
CCc1ccc(CN2CCN(c3cccc(OC)c3)C(=O)C2)nc1 | 1.76%
CCc1nc(C)sc1C(=O)N1CCN(c2ncccc2C)CC1 | 1.39%
Cc1cc(N(C)Cc2c(C)noc2C)n2nc(C)c(C)c2n1 | 5.44%
Cc1cccc(CN(Cc2ccccc2)Cc2nccs2)n1 | 12.4%
CCc1[nH]c2c(CNC(=O)C3CCC(=O)NC3)cc(C)cc2c1C (configuration not stated) | -3.79%
Cc1ccc2occ(CN3CCN(c4ncccn4)CC3)c(=O)c2c1 | -2.46%
CCC(O)Cn1cc(C2=CCN(Cc3ccc(OC)cc3)CC2)cn1 (configuration not stated) | -3.94%
CC(C)OC(=O)N1CCC(c2nnc(Cn3ccnc3)n2C)CC1 | -120%
O=C(COCC(F)(F)C(F)F)N1CCC2(CCCN(CCO)C2=O)C1 (configuration not stated) | 8.77%
CCC(O)CNc1nccc(-c2ccc(C)nc2C)n1 (configuration not stated) | -2.92%
CCCN1CC2(CCN(C)CC2)CC1C(=O)NCCn1cc(C)cn1 (configuration not stated) | -22.9%

Compound | cytotoxicity at 10 µM
O=C(c1cccc(-c2ccc(F)cc2)c1)N1CCC2(CC1)[C@H](O)C[C@@H]2O | 2.37%
NC(=O)C1CCCN(C(=O)c2ccc(-n3ccnc3)cc2)C1 (configuration not stated) | -4.4%
O=C(C1CC(=O)N(C2CC2)C1)N1CCN(CCn2cccc2)CC1 (configuration not stated) | -12%
CC(c1ccccc1)n1c(SCC(=O)O)nnc1-c1ccccc1Cl (configuration not stated) | 1.31%
CCCC(C)N(C)C(=O)c1nc(S(C)(=O)=O)n2ccccc12 (configuration not stated) | -8.16%
Cc1oc(C)c(C(=O)NCc2cccnc2)c1C | 5.19%
COc1ncccc1C(=O)N1CCN(C(=O)Cc2ccccn2)CC1 | 0.722%
COc1c(CNCc2ccnc(N3CCCC3)c2)c(C)nn1C | 4.31%
O=C(Cn1cccn1)NCC1(c2ccccc2)CC1 | 3.13%
O=C(Nc1cc(F)ccc1OCC1CCCO1)c1ccc(O)nc1 (configuration not stated) | -2.91%
Cn1ccc(C(=O)N2CCCC(n3cncn3)C2)cc1=O (configuration not stated) | -2.43%
Cn1cccc1C(=O)N1CCC2(CC1)COC(COc1ccccn1)C2 (configuration not stated) | 1.48%
Cn1cc(C(=O)N[C@H]2CN(Cc3nccs3)[C@@H]3CCCO[C@H]23)cn1 | 0.893%
c1cnc(N2CCOC3(COCCN(Cc4cc[nH]n4)C3)C2)nc1 (configuration not stated) | 11.8%
CC(C)c1nn(C)c(N(C)C)c1CNCc1ccccc1CO | -9.89%
O=C1CC2(CCN(CCO)C2)CN1c1cccc(F)c1 (configuration not stated) | -149%
CC1c2ncc(Cn3cncn3)n2CCN1CC1CCOCC1 (configuration not stated) | 2.84%
O=C1[C@@H]2CCN(C3CCOCC3)C[C@@H]2OCCN1Cc1cccnc1 | -80%
Cc1nc(Cn2c3c(ccc2=O)CCN(CC2CC2)CC3)cs1 | 1.63%
c1cncc(CN2CC[C@@H]3[C@@H]2CCN3Cc2ccc3c(c2)OCO3)c1 | -3.04%
